Screening results as filed in PubChem.
ABCB6 inh MLPCN = ABCB6 transporter inhibitors, primary screen, K562-ABCB6 cells, flow cytometry, MLPCN library; AID 602162, 2011; fluorescence ratio to DMSO, % at 10 µM; K562-ABCB6 porphyrin accumulation, 1 h; hits give low values; 360,000 compounds, 0.19% hits; ATP-binding cassette sub-family B member 6 (Homo sapiens), Q9NP58;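 active = fluorescence ratio to DMSO below 75%, the collection mean minus 3 SD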;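 also: signal is porphyrin accumulated inside mitochondria; 100% equals median channel fluorescence of DMSO control wells; lower ratio means ABCB6 inhibition with less porphyrin fluorescence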
hiPSC survival = enhancers of single-cell hiPSC survival, primary screen, ATPlite luminescence. 100% = ROCK inhibitor wells, 0% = DMSO. survival enhancement, % at 20 µM. 360,000 compounds, 0.044% hits. AID 602274, 2012; in the data active = survival enhancement above about 18%;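 also: cells exposed to compounds for 16 hours before the ATP read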
FAS-TE inh = FAS thioesterase domain inhibitors, primary screen, biochemical, fluorescence intensity, uHTS. Fatty acid synthase (Homo sapiens), P49327. recombinant FAS-TE, OMFH fluorogenic substrate, fluorescence endpoint. inhibition, % at 15 µM. 360,000 compounds, 0.67% hits. AID 602261, 2012;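 active = compounds whose normalised, plate-corrected inhibition of enzyme fluorescence in the single-dose primary screen is 50% or more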;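 also: 0% = DMSO with enzyme and 100% = substrate without enzyme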
SENP1 inh = human SENP1 catalytic domain inhibitors, primary screen, biochemical, FRET, uHTS; AID 624204, 2012; 360,000 compounds, 0.21% hits; inhibition, % at 10 µM; Sentrin-specific protease 1 (Homo sapiens), Q9P0U3; recombinant SENP1 catalytic domain, CyPet-SUMO1-YPet FRET cleavage;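 active = inhibition at least 30% at 10 µM, raw YFP signal under a set limit, fluorescence ratio 0.5 to 1.5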;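 also: 0% = enzyme with DMSO and 100% = no enzyme wells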
Target sequence (Q9P0U3 419-644 limits assumed): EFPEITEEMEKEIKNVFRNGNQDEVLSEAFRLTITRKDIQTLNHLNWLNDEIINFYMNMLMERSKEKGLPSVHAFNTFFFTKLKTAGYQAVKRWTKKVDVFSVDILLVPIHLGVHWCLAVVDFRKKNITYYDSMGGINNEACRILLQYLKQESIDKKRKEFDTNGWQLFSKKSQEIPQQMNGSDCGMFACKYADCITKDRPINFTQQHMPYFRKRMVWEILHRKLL
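Assay system – human recombinant His6-tagged SENP1 catalytic domain enzyme · Input – SENP1 enzyme, 20 pM final · Buffer or medium – Tris pH 8 buffer plus EDTA, NaCl, BME, BSA, NP40, catalase · Schedule – 50 min reaction at room temperature · Technique – FRET read of cyan and yellow fluorescence · Control set – no-enzyme wells low, DMSO-plus-enzyme wells high control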
ABCB6 inh CP1 = ABCB6 transporter inhibitors, confirmation, K562-ABCB6 cells, flow cytometry, cherry pick 1; K562-ABCB6 porphyrin accumulation, 1 h; hits give low values; AID 602430, 2012; 700 tested, under 10 active; ratio response (% of DMSO), % at 10 µM; shares compounds with ABCB6 inh MLPCN;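 active = repeat-averaged ratio response below 75% of DMSO, the collection mean minus 3 SD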;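 also: median porphyrin fluorescence at 575 nm with 488 nm excitation from mitochondria; lower ratio means less porphyrin signal so ABCB6 inhibition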
Starred values were filed as active, the others as inactive; . = no result shown. Hits are enriched below; roughly 1.1% of the tested compounds scored in any of these assays.

SMILES	ABCB6 inh MLPCN	hiPSC survival	FAS-TE inh	SENP1 inh	others
CCN1C(=O)[C@H]2[C@@H](c3ccc(C)cc3)N3C(=O)N(c4cccc(F)c4)C(=O)[C@@]3(Cc3ccc(Cl)cc3)[C@H]2C1=O	98	-2	44	1
Cc1cc(-c2n[nH]c(=S)n2/N=C/C=C/c2ccccc2)n[nH]1	65*	1	-10	1
COc1ccc(-c2oc3cc(OC(C)=O)cc(OC(C)=O)c3c(=O)c2OC)cc1	97	-4	2	-9
Cc1cc2c(C)nc(Cc3ccccc3)nc2o1	9.0*	6	-3	1	ABCB6 inh CP1=99
COc1ccc([N+](=O)[O-])cc1NC(=O)C(C)OC(=O)C1CCCC1 (stereo not drawn)	99	0	46	2
CC(Sc1nnc(-c2ccncc2)n1C)C(=O)Nc1ccc(N2CCOCC2)cc1 (stereo not drawn)	69*	1	-7	0	ABCB6 inh CP1=100
CC(=O)Nc1cc2c3ccccc3ccc2c2ccccc12	74*	-3	-1	-14
Cn1c(=O)c2c(ncn2CC(=O)N(Cc2ccccc2)c2ccccn2)n(C)c1=O	71*	-1	-6	1	ABCB6 inh CP1=98
CC1CCCC(C)N1CCNC(=O)CCc1nnc2n(Cc3ccccc3)c(=O)c3ccccc3n12 (stereo not drawn)	102	4	8	-28
CN(CC(=O)Nc1ccc(F)cc1)C(=O)c1cc([N+](=O)[O-])ccc1N1CCOCC1	97	0	38	2
COC(=O)c1cn(NC(=O)c2cccc(F)c2)c(=O)c2ccccc12	97	-1	1	3
Cc1noc(C)c1CSCC(=O)N(C)CC(=O)Nc1ccc(Cl)cc1	101	0	-2	4
Cc1cc(-c2ccc(C)c(S(=O)(=O)Nc3cc(C)on3)c2)on1	132	0	-5	3
COc1ccc(Cl)cc1C(=O)NNC(=O)c1cccc([N+](=O)[O-])c1	99	-1	36	5
CSc1nc(C)c2cc(C)oc2n1	89	1	-4	4
CCCCn1c(O)c2n(c1=O)Cc1ccccc1N=C2c1ccc(C)cc1	101	1	-7	3
Cc1cccc(NC(=O)c2cc(NC(=O)CCCC(=O)O)ccc2Cl)n1	53*	-2	-11	3	ABCB6 inh CP1=102
Cc1ccc(Oc2ccc(NS(=O)(=O)c3cccc(C(=O)O)c3)cc2)cc1	100	-1	-10	2
O=C(CSCc1ccc(F)cc1)Nc1ccc(N2CCOCC2)cc1N1CCOCC1	98	1	0	2
CCOC(=O)C1(C(F)(F)F)N=C(C(F)(F)F)Nc2ccc(F)cc21 (stereo not drawn)	59*	-1	0	1	ABCB6 inh CP1=103
O=C(c1ccc2c(c1)OCO2)N1CCC2(CC1)Oc1ccc(F)cc1C(=O)C21CC(c2ccc(Cl)cc2)=NO1 (stereo not drawn)	99	1	31	-1
C[C@H](CO)N1C[C@H](C)[C@@H](CN(C)C(=O)Nc2ccc3c(c2)OCO3)Oc2c(NC(=O)Nc3ccc4c(c3)OCO4)cccc2C1=O	86	-4	55*	-2
Cc1cccc(NC(=O)c2oc3ccc(S(=O)(=O)N4CCOCC4)cc3c2C)c1C	68*	2	11	5	ABCB6 inh CP1=99
Cn1cnc([N+](=O)[O-])c1S(=O)(=O)Oc1cccc2ccccc12	108	-4	66*	0
O=C(CSc1nnc2c(Cl)cc(C(F)(F)F)cn12)N(Cc1ccccc1)Cc1ccccc1	74*	0	27	-1	ABCB6 inh CP1=97
SMILES	ABCB6 inh MLPCN	hiPSC survival	FAS-TE inh	SENP1 inh	others
Cc1cccc(C)c1OCCOC(=O)c1cccc(S(=O)(=O)N2CCOCC2)c1	71*	5	24	0	ABCB6 inh CP1=100
C[C@H](CO)N1C[C@H](C)[C@@H](CN(C)S(=O)(=O)c2cccs2)Oc2c(NC(=O)NC3CCCCC3)cccc2C1=O	95	-1	7	1
COc1ccc(N(CC(=O)NC(C)C)S(=O)(=O)c2ccc(NC(C)=O)cc2)cc1	69*	-3	-11	1	ABCB6 inh CP1=98
CC(Sc1nnc(-c2cccnc2)n1C)C(=O)N1CCOCC1 (stereo not drawn)	97	-1	-9	-1
COc1ccccc1Sc1nc(-c2ccccn2)ncc1OC	102	23*	-2	1
COc1ccc(/C=C2\C(=O)NC(=S)N2C(=O)c2ccc(C)cc2)cc1	97	0	6	-107
COc1cc(C)c(CN2CCN(c3ncccn3)CC2)cc1C	16*	0	-1	2	ABCB6 inh CP1=97
CCc1ccccc1NC(=O)c1cc(=O)c2ccccc2o1	67*	-1	0	2	ABCB6 inh CP1=101
CCOC(=O)C1=CCN(S(=O)(=O)c2ccc(Cl)cc2)C1c1ccc(C)cc1 (stereo not drawn)	90	0	28	-3
CN1CCN(C2=C(Cl)C(=O)C(c3cnc(N4CCCCC4)s3)=C(Cl)C2=O)CC1	115	-2	60*	-8
Cc1cc(C)n(C(=O)N(c2ccccc2)c2ccccc2)n1	98	1	-6	2
CC1CCN(C(=O)c2ccc(NC(=O)c3cccs3)cc2)CC1	53*	1	3	2	ABCB6 inh CP1=102
CC(C)(C)OC(=O)CNC(=O)c1[nH]cnc1C(=O)NCCCCCN	96	-2	-9	0
CC(=O)/C(N=Nc1ccc2c(c1)OCO2)=C(\C)O	74*	1	-5	9	ABCB6 inh CP1=102
CSc1ccc(-c2cccc([N+](=O)[O-])c2)nn1	99	0	5	0
O=C(c1cc(-c2cccnc2)nc2ccccc12)N1CCN(S(=O)(=O)c2ccc(Cl)s2)CC1	99	0	24	0
COc1ccc(S(=O)(=O)Nc2c(NC3CCCCC3)c3ccccc3oc2=O)cc1	71*	0	6	0	ABCB6 inh CP1=98
CCc1ccc(C(O)c2ncc(-c3ccccc3OC)[nH]2)cc1 (stereo not drawn)	73*	-1	1	0	ABCB6 inh CP1=98
CCOC(=O)/C=c1\s/c(=C(\C#N)C(=O)NC)n(-c2ccccc2)c1=O	96	-2	-5	6
Clc1ccc(Cl)c(OCCN2CCCC2)c1	49*	0	-7	-1	ABCB6 inh CP1=105
